Measurements from ChEMBL document CHEMBL4622936, “Discovery of the potent non-steroidal glucocorticoid receptor modulator BAY 1003803 as clinical candidate” (Bioorg Med Chem Lett, 2020).

Key:
[1] = Lipophilicity, logP of compound; type: physicochemical; details: octanol/water
[2] = test system: THP-1; experiment: Immunomodulatory activity in human THP1 cells assessed as reduction in LPS-induced IL-8 production relative to control; type: functional
[3] = test system: THP-1; experiment: Immunomodulatory activity in human THP1 cells assessed as reduction in LPS-induced IL-8 production; type: functional, cell-based
In short: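 Human promyeloid THP-1 cells were stimulated with lipopolysaccharide to induce IL-8 synthesis, and inhibition of IL-8 production by the test compound was measured.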

[4] = Inhibition of collagenase (unknown origin) transfected in human HeLa cells by luciferase reporter gene assay; type: cell-based
[5] = test system: HeLa; experiment: Inhibition of collagenase (unknown origin) transfected in human HeLa cells by luciferase reporter gene assay relative to control; type: cell-based
[6] = test system: PBMC; experiment: Inhibition of LPS-induced IL12p40 release in human PBMC cells relative to control; type: functional
[7] = test system: PBMC; experiment: Inhibition of PHA-induced IL2 release in human PBMC cells; type: functional, cell-based
In short: (§1)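 Primary human peripheral blood mononuclear cells were stimulated with LPS (IL-12p40, TNFα) or PHA (IFNγ, IL-2, IL-4). Cytokine release was measured with test compound, and clobetasol and dexamethasone were run in parallel as reference glucocorticoids.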

[8] = test system: PBMC; experiment: Inhibition of LPS-induced TNFalpha release in human PBMC cells; type: functional, cell-based; in short: as §1
[9] = test system: PBMC; experiment: Inhibition of PHA-induced IL4 release in human PBMC cells; type: functional, cell-based; in short: as §1
[10] = test system: PBMC; experiment: Inhibition of PHA-induced IFNgamma release in human PBMC cells; type: functional, cell-based; in short: as §1
[11] = test system: PBMC; experiment: Inhibition of PHA-induced IL4 release in human PBMC cells relative to control; type: functional
[12] = test system: PBMC; experiment: Inhibition of LPS-induced TNFalpha release in human PBMC cells relative to control; type: functional
[13] = test system: PBMC; experiment: Inhibition of LPS-induced IL12p40 release in human PBMC cells; type: functional, cell-based; in short: as §1
[14] = test system: PBMC; experiment: Inhibition of PHA-induced IFNgamma release in human PBMC cells relative to control; type: functional
[15] = test system: PBMC; experiment: Inhibition of PHA-induced IL2 release in human PBMC cells relative to control; type: functional

Compound | logP [1] | IC50 [3] [nM] | EC50 [4] [nM] | Emax [2] [%] | Emax [5] [%] | Efficacy [6] [%] | IC50 [7] [nM] | IC50 [8] [nM] | IC50 [9] [nM] | IC50 [10] [nM] | Efficacy [11] [%] | Efficacy [12] [%] | IC50 [13] [nM] | Efficacy [14] [%] | Efficacy [15] [%]
CCSC[C@@](O)([C@@H](Nc1cccc2nc(C)ccc12)c1ccc(OC)cc1)C(F)(F)F | 4.2 | 6.31 | 10 | 86 | 70 | – | – | – | – | – | – | – | – | – | –
CCSC[C@@](O)([C@@H](Nc1cccc2nc(C)ccc12)c1ccc(OC)c(F)c1)C(F)(F)F | 4.1 | 5.01 | 6.31 | 82 | 77 | – | – | – | – | – | – | – | – | – | –
CCSC[C@@](O)([C@@H](Nc1cccc2nc(C)ccc12)c1ccc(F)cc1OC)C(F)(F)F | 4.4 | 5.01 | 10 | 78 | 72 | – | – | – | – | – | – | – | – | – | –
C[C@H]1C[C@H]2[C@@H]3CCC4=CC(=O)C=C[C@]4(C)[C@@]3(F)[C@@H](O)C[C@]2(C)[C@@]1(O)C(=O)CCl [CLOBETASOL] | – | – | – | – | – | 98 | 0.14 | 0.23 | 0.07 | 0.16 | 99 | 102 | 0.14 | 101 | 97
COc1ccc([C@H](Nc2cccc3nc(C)ccc23)[C@](O)(CN(C)C)C(F)(F)F)c(Cl)c1F | 5.3 | 5.01 | 39.8 | 77 | 66 | – | – | – | – | – | – | – | – | – | –
COc1ccc([C@H](Nc2cc(F)cc3[nH]c(=O)ccc23)[C@](O)(CN(C)C)C(F)(F)F)c(Cl)c1F | 4.4 | 7.94 | 3.98 | 109 | 62 | – | – | – | – | – | – | – | – | – | –
CCSC[C@@](O)([C@@H](Nc1cccc2nc(C)ccc12)c1ccc(C)cc1)C(F)(F)F | 4.8 | 2.51 | 12.6 | 87 | 66 | – | – | – | – | – | – | – | – | – | –

Now from value to compound, other results behind:

logP [1] | IC50 [3] [nM] | EC50 [4] [nM] | Compound | Emax [2] [%] | Emax [5] [%] | Efficacy [6] [%] | IC50 [7] [nM] | IC50 [8] [nM] | IC50 [9] [nM] | IC50 [10] [nM] | Efficacy [11] [%] | Efficacy [12] [%] | IC50 [13] [nM] | Efficacy [14] [%] | Efficacy [15] [%]
5.3 | 1.58 | 1.26 | CCSC[C@@](O)([C@@H](Nc1cccc2nc(C)ccc12)c1ccc(Cl)c(F)c1OC)C(F)(F)F | 82 | 66 | – | – | – | – | – | – | – | – | – | –
3.8 | 0.2 | 1.58 | COC[C@@](O)([C@@H](Nc1cccc2nc(C)ccc12)c1ccc(OC)c(F)c1Cl)C(F)(F)F | 97 | 80 | – | – | – | – | – | – | – | – | – | –
3.4 | 1.26 | 1.58 | COc1ccc([C@H](Nc2cccc3nc(C)ccc23)[C@](O)(CC#N)C(F)(F)F)c(Cl)c1F | 83 | 80 | – | – | – | – | – | – | – | – | – | –
3.9 | 0.1 | 0.398 | COc1ccc([C@H](Nc2cc(F)cc3[nH]c(=O)ccc23)[C@](O)(CSC)C(F)(F)F)c(Cl)c1F | 100 | 94 | – | – | – | – | – | – | – | – | – | –
– | 2.51 | 7.94 | C[C@@H]1C[C@H]2[C@@H]3CCC4=CC(=O)C=C[C@]4(C)[C@@]3(F)[C@@H](O)C[C@]2(C)[C@@]1(O)C(=O)CO [DEXAMETHASONE] | 100 | 100 | 100 | 4.6 | 6.4 | 2.3 | 3.8 | 100 | 100 | 4.3 | 100 | 100
4.6 | 2 | 10 | CCSC[C@@](O)([C@@H](Nc1cccc2nc(C)ccc12)c1cccc(F)c1OC)C(F)(F)F | 69 | 47 | – | – | – | – | – | – | – | – | – | –
